The text below walks through data of ChEMBL document CHEMBL3867443, “Polyprenylated Tetraoxygenated Xanthones from the Roots of Hypericum monogynum and Their Neuroprotective Activities” (J Nat Prod, 2016).

SMILES strings stand for the structures. Active and inactive are the calls of the source. The rule behind the calls is not given here.

Data set [1] is described as follows: Neuroprotective activity in rat PC12 cells assessed as reduction in corticosterone-induced lesions by measuring cell viability at 25 uM pretreated for 24 hrs followed by corticosterone-challenge after 48 hrs by MTT assay. The format is functional, cell-based. Conditions: PC-12. In outline:
(§1)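 PC12 cells seeded at 2 × 10^4 cells/well and pretreated 24 h with compound, then 200 μM corticosterone for 48 h. Fluoxetine 12.50 μM was the positive control. MTT absorbance read at 570 nm with 630 nm reference. Viability given as % of untreated control, mean ± SEM of three independent experiments, compared by ANOVA.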
(In general: Tetrazolium dyes change colour on reduction, which living cells bring about.)

The nature of data set [2]: Neuroprotective activity in rat PC12 cells assessed as reduction in corticosterone-induced lesions by measuring cell viability at 12.5 uM pretreated for 24 hrs followed by corticosterone-challenge after 48 hrs by MTT assay. It is filed as functional, cell-based. Conditions: PC-12. The essentials: as §1
A short description of data set [3]: Neuroprotective activity in rat PC12 cells assessed as reduction in corticosterone-induced lesions by measuring cell viability at 6.25 uM pretreated for 24 hrs followed by corticosterone-challenge after 48 hrs by MTT assay. It is filed as functional, cell-based. Conditions: PC-12. The essentials:
as §1

The subject of the next data set is BV-2. The data set is described as follows: Inhibition of LPS-induced NO production in […] preincubated for 2 hrs followed by LPS-stimulation measured after 18 hrs by Griess assay. The note with it: Mus musculus. It is filed as functional, cell-based. In outline: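 BV2 cells seeded at 2.5 × 10^5 cells/mL and preincubated 2 h with compound, then LPS at 100 ng/mL final for 18 h. Supernatant was mixed 1:1 with Griess reagent for 10 min at room temperature and read at 540 nm. Inhibition = (AL − A0 − AC)/(AL − A0) × 100. IC50 reported as mean ± SEM of three independent experiments. L-NMMA was the positive control.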
(Nitrite, measured by Griess reagent, commonly stands in for NO production.)

The species entered for another data set is Rattus norvegicus. The data set is described as follows: Cytotoxicity against rat PC12 cells at 25 uM by MTT assay. The format is toxicity, cell-based. Conditions: pc-12, 25 µM. The essentials: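 PC12 cells in DMEM with 10% FBS, 5% horse serum and penicillin/streptomycin, 37 °C, 5% CO2. Seeded at 2 × 10^4 cells/well and exposed to compound at 25.00 μM. Viability was read by MTT.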

Data set [4] in a line: Cytotoxicity against […] BV2 cells assessed as cell viability by MTT assay relative to control. It is filed as toxicity, cell-based, BV-2. Details: concentration or dose not given beside the values. The note with it: mouse, read-out: Activity. In outline: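 BV2 microglia in DMEM with 10% heat-inactivated FBS and penicillin/streptomycin, 37 °C, 5% CO2. Viability was read by MTT in the cells used for the NO assay, which received 2 h compound pretreatment and then LPS at 100 ng/mL final for 18 h.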

The next data set relates to PC-12. The data set is described as follows: Decrease in corticosterone-induced intracellular calcium level in rat PC12 cells at 6.25 to 25 uM pretreated for 24 hrs followed by corticosterone-challenge after 48 hrs by Fluo-3AM dye-based flow cytometry. It is filed as functional, cell-based. The essentials: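 PC12 cells were pretreated 24 h with compound (6.25, 12.50, 25.00 μM) or fluoxetine 12.50 μM, then exposed to 200 μM corticosterone for 48 h. Cells were loaded with Fluo-3 AM and analysed by flow cytometry. Results are mean fluorescence intensity relative to vehicle control, mean ± SEM, n = 3.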
In general terms: Calcium assays in cells follow changes in intracellular calcium, usually with a dye or a luminescent sensor.

As usually defined, the IC50 is the concentration that inhibits the measured activity by half. On to `C=C(C)[C@H](CC=C(C)C)Cc1c(O)cc2oc3c(O)c(O)ccc3c(=O)c2c1O`, for which the Activity is 85.9% in data set [1], 78.8% in data set [2], 75.2% in data set [3] and “Non-Toxic” in the data set listed under Rattus norvegicus. Further, the IC50 in the data set with BV-2 stood at 9.6 µM. Further, the viability in data set [4] is more than 90%.
As to `C=C(C)[C@H](CC=C(C)C)Cc1c(O)c(C[C@@H](CC=C(C)C)C(=C)C)c2oc3c(O)c(O)ccc3c(=O)c2c1O`, the Activity was 92% in data set [1], 83.8% in data set [2], 78.4% in data set [3] and “Non-Toxic” in the data set filed under Rattus norvegicus. In the data set with BV-2, the IC50 stood at 7.47 µM. Also, in the data set with PC-12, the outcome was Active. Also, in data set [4], the viability is more than 90%.
As to `C[C@]12C[C@H](O)[C@H]3[C@@H](CCC4=CC(=O)CC[C@@]43C)[C@@H]1CC[C@@H]2C(=O)CO`, the Activity in data set [1] stood at 52.8%.
With `C=C(C)C(CC=C(C)C)Cc1c(O)cc(O)c2c(=O)c3ccc(O)c(O)c3oc12` (centres undefined), the Activity is 84.1% in data set [1], 78.1% in data set [2], 60.7% in data set [3] and “Non-Toxic” in the data set filed under Rattus norvegicus. The same compound returned an IC50 with BV-2 of 8.35 µM. In addition, the viability in data set [4] was more than 90%.
As for `C=C(C)C(CC=C(C)C)Cc1c2c(c(O)c3c(=O)c4ccc(O)c(O)c4oc13)C=CC(C)(C)O2` (centres undefined), the Activity in data set [1] is 65.4%; in data set [2], 71.2%; in data set [3] it was 64.8%; in the data set filed under Rattus norvegicus it was “Non-Toxic”. This compound gave a concentration for half-maximal inhibition (IC50) in the data set on BV-2 of more than 50 µM. For the same compound, the viability in data set [4] is more than 90%.
Regarding `CNCCC(Oc1ccc(C(F)(F)F)cc1)c1ccccc1` (centres undefined), the Activity in data set [2] turned out to be 70.5%.
With `CNC(=N)NCCC[C@H](N)C(=O)O` [TILARGININE], half-maximal inhibition in the data set with BV-2 (IC50) required 39.3 µM.
On to `C=C(C)C(CC=C(C)C)Cc1c(O)c(CC=C(C)C)c(O)c2c(=O)c3ccc(O)c(O)c3oc12` (centres undefined), for which the Activity in data set [1] was 66%; in data set [2], 60.2%; in data set [3], 57.5%; in the data set listed under Rattus norvegicus, “Non-Toxic”. This compound also yielded an IC50 in the data set with BV-2 of 5.66 µM. Besides, the viability in data set [4] was more than 90%.
